Most compounds without a hit are left out; they make up all but 3% or so of the library.
N-glyco inh – N-linked glycosylation inhibition. D54 ERlucT glycosylation luciferase reporter, 24 h; percent of 100 nM tunicamycin response. reporter increase, % at 12.5 µM. hit rate 0.23% among 360,000;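 active = mean luciferase reporter signal, scaled so untreated is 0 and the glycosylation-blocking control 100, at or above a set limit in every replicate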;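 also: luciferase carries N-glycosylation sites so blocking glycosylation raises the light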
T cruzi inh – blocks replication of Trypanosoma cruzi | AID 1885 | hit rate 1.4% among 300,000 | T. cruzi beta-gal in NIH3T3, luminescence, 90 h | inhibition, % (test concentration not listed);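 active = mean inhibition across valid replicates above about 55%, limit read from the data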;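 also: signal also drops with host cell toxicity which is not excluded here; higher percent means less beta-gal luminescence so fewer parasites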
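Test system: β-gal T. cruzi (Tulahuen C4) inside NIH/3T3 cells / Quantity: 5,000 cells/well / Measured by: luminescence from GalScreen with 0.05% NP40, read after 60 min / Medium: DMEM plus 2% FBS / Measure: parasite load inhibition, % / Reagent: Tulahuen C4 trypomastigotes, 5000/well / Schedule: co-culture of at least 90 h after 3 h attachment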
HSF-1 act – increases HSF-1 driven luciferase reporter signal; NIH3T3-HGL HSF-1 luciferase reporter, MG132, 8 h; 100% = twice DMSO control signal; activation, % at 9 µM; hit rate 1.7% among 300,000; AID 504408;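 active = mean replicate activation of at least 50% with a set share of replicates each reaching 50%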
PfHsp90 set2 – reduces growth (ATP signal) of yeast expressing P. falciparum Hsp90; inhibition, % at 9.4 µM; AID 504621; S. cerevisiae expressing PfHsp90, BacTiter-Glo ATP, 48 h; yeast lacking PDR1 and PDR3 efflux regulators; hit rate 0.32% among 310,000;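 active = every replicate shows inhibition above about 80%, whatever the replicate mean, limit read from the data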
PvdQ inh – P. aeruginosa PvdQ acylase inhibition | inhibition, % at 10 µM | hit rate 0.063% among 340,000 | AID 488965 | purified PvdQ acylase, fluorescence plate reader; in the data active = inhibition above about 30%, passing the limit was not always enough
CaV13 FRET inh – Disruptors of the CACNA1D IQ motif to Ca2+-dependent inactivation inhibitor domain association, primary screening, Förster resonance energy transfer in intact living … | inhibition, % at 12.3 µM | hit rate 0.098% among 340,000 | HEK cells, CFP/YFP FRET ICDI-IQ, plate reader, 10 min; percent FRET-ratio fall versus neutral wells;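 active = mean replicate inhibition of at least 30% and at least 1% of replicates passing that level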
Hits are given with their value; – = inactive; ? = inconclusive; · = no result given.

SMILES	N-glyco inh	T cruzi inh	HSF-1 act	PfHsp90 set2	PvdQ inh	CaV13 FRET inh
COCc1ccc(CN2CCCC(CCC(=O)NCc3ccc(C)o3)C2)o1 (stereo not given)	–	–	–	–	–	–
O=C(Nc1cccc(-n2cnnn2)c1)c1ccccc1Br	–	–	–	–	–	–
Cc1nc(CCNC(=O)Cc2ccc(Cl)cc2)cs1	–	–	–	–	–	39
O=C(CCN1C(=O)/C(=C\c2ccccc2)SC1=S)N1CCCCC1	56	–	–	–	–	–
CC(C)CCNC(=O)c1cc(S(=O)(=O)N2CCC3(CC2)OCCO3)ccc1F	–	·	·	·	·	–
C(=C\c1ccccc1)/CSc1ccccn1	–	–	130	–	–	–
C=CCN1[C@@H](C)[C@H](c2ccccc2)Oc2cccc(N3CCCC(C)C3)c2S1(=O)=O (stereo not given in full)	·	·	·	·	·	–
CCOc1cc(C(=O)Nc2ccc(N3CCOCC3)cc2)cc(Br)c1OC	32	–	–	·	–	–
CC(C)(CNC(=S)NCCc1ccccc1)CNC(=S)NCCc1ccccc1	–	64.9	–	–	–	–
CCCCn1c(NC(=O)c2ccccc2Cl)c(C#N)c2nc3ccccc3nc21	–	–	–	78	–	·
O=C(CN1c2ccccc2Sc2ccccc21)N/N=C/c1ccc(Cl)cc1Cl	–	–	–	–	–	–
O=C(COc1ccc2c(-c3ccccc3)cc(=O)oc2c1)N[C@@H](Cc1c[nH]c2ccc(O)cc12)C(=O)O	50.1	–	–	–	–	·
Oc1ccc(-c2cnc(-c3ccc(O)cc3)nc2)cc1	–	–	67	–	–	–
Cc1cc(C)c(C)c(S(=O)(=O)N2CCC(C(=O)NCc3ccco3)CC2)c1C	–	·	·	·	–	–
O=C(c1ccccc1)c1ccc2nc(-c3ccc(NC(=O)c4ccccc4Br)cc3)[nH]c2c1	–	60.2	–	–	–	·
CCN(CC)c1ccc(/C=N/NC(=O)c2ccoc2C)c(O)c1	–	57	–	–	–	–
O=C(Nc1nc(-c2ccccc2)cs1)C1CCCCN1S(=O)(=O)c1ccccc1 (stereo not given)	–	–	·	–	–	–
O=S(=O)(Nc1cccnc1Cl)c1ccc(-c2ccccc2)cc1	–	–	–	–	–	–
CS(=O)(=O)c1ccccc1C(=O)Nc1ccc(-c2nc3ccccc3[nH]2)cc1	–	–	–	–	–	–
CNc1nc(-c2ccccn2)nnc1-c1ccccc1	–	–	–	–	–	·
O=S(=O)(Nc1ccc(O)c2ccccc12)c1ccc(F)cc1	–	–	–	–	–	–
NC(=O)c1ccccc1NC(=O)/C=C/c1c(Cl)cccc1Cl	–	–	83	·	–	–
Cc1cc(C)n2nc(-c3ccsc3-n3c(C)ccc3C)cc2n1	–	55	–	–	–	–
Cc1cc(=O)oc2cc(NC(=O)c3ccccc3C(=O)O)ccc12	–	–	–	–	–	–
CCc1cccc2c1NC1(CCCC1)CC2C (stereo not given)	–	–	–	–	–	–
SMILES	N-glyco inh	T cruzi inh	HSF-1 act	PfHsp90 set2	PvdQ inh	CaV13 FRET inh
CN(C)C(=O)C[C@@H]1CC[C@@H](NC(=O)C2CCC2)[C@@H](CO)O1	·	·	·	·	·	–
COC(=O)/C=C/C(=O)Nc1cccc(C(F)(F)F)c1	?	–	93	–	–	–
Cc1nn(-c2ccccc2)c(N2CCCC2)c1/C=N/Nc1ccc(S(=O)(=O)Nc2ccccc2)cc1[N+](=O)[O-]	–	–	–	–	–	–
O=C(COC(=O)c1ccccc1)c1ccc(Br)cc1	–	–	57.8	–	–	–
Cc1[nH][nH]c(=O)c1C(c1ccc(-c2ccc(C(=O)O)cc2)o1)c1c(C)[nH][nH]c1=O	–	·	·	–	–	–
Cc1ccc(C(=O)Cn2nc(C(=O)O)c3ccccc3c2=O)cc1C	–	–	64	–	–	–
Cc1ccc(SCCC(=O)N2CCC(C(N)=O)CC2)cc1	–	–	–	–	–	–
CCOC(=O)C1=CCN(S(=O)(=O)c2ccccc2Cl)C1c1ccc(C)cc1 (stereo not given)	–	·	·	·	·	–
CCC1C/C(=C\c2cccnc2)C(=O)/C(=C/c2cccnc2)C1 (stereo not given)	–	·	·	100	–	–
Fc1cccc(-c2cc3nc4c(c(NCc5ccco5)n3n2)CCCC4)c1	–	–	–	–	–	–
CCCCNC(=S)NNC(=O)c1csc2ccccc12	–	–	131	–	–	–
Cn1c(C(=O)OC(C(=O)NC2CCCCC2)c2ccncc2)cc2sccc21 (stereo not given)	–	58	–	–	–	–
Cc1ccc(C)c(N2CCN(C(=O)c3ccc(Cn4c(=O)[nH]c5ccccc5c4=O)cc3)CC2)c1	–	65	–	–	–	–
O=C(COC(=O)/C=C/C(=O)OCC(=O)Nc1ccccc1F)Nc1ccccc1F	–	–	66.2	–	–	–
Cc1ccccc1NCc1nc2ccccc2n1C	–	–	?	–	–	–
S=C(Nc1ccccc1)Nc1ccc(Cl)cn1	–	–	78	·	–	·
COc1ccc(CNC(=O)CCCn2ncn3c(cc4occc43)c2=O)cc1	–	–	–	–	–	–
CC(C)n1c(/C=C/[C@@H](O)C[C@@H](O)CC(=O)O)c(-c2ccc(F)cc2)c2ccccc21	?	–	–	–	–	–
CN(C)CCN1CCN(C2CN(Cc3ccc([N+](=O)[O-])cc3)S(=O)(=O)C2)CC1 (stereo not given)	–	·	·	·	·	–
ClCC1CSC(=NC23CC4CC(CC(C4)C2)C3)O1 (stereo not given)	–	–	59	–	–	–
O=C(NCC(c1cccnc1)N1CCN(c2ccccc2)CC1)c1ccco1 (stereo not given)	–	65	–	–	–	–
CC(C)(C)S(=O)(=O)N1C[C@H]2CC/C=C\C/C(c3ccccc3)=C\2[C@@H]1CCO	38	·	·	–	–	–
CS(=O)(=O)N1CCc2cc(-c3csc(NC(=O)Cc4ccccc4)n3)ccc21	–	55	–	–	–	·
CCCCCOC(=O)Cn1c(=O)oc2ccccc21	–	–	–	–	–	–
O=C1[C@H]2[C@@H](c3ccc(Cl)cc3)N3C(=O)N(c4cccc(F)c4)C(=O)[C@@]3(Cc3ccc(Cl)cc3)[C@H]2C(=O)N1C1CCCCC1	–	61	–	·	–	·
COc1ccc(C(=O)/C=C2/C(=O)Nc3ccccc32)cc1	?	–	–	–	–	–
CC(C)(C)OC(=O)N1CCCC(C(=O)Nc2ccc(C(=O)NC3CC3)cc2)C1 (stereo not given)	–	·	·	–	–	–
COc1ccc(Cn2cc(CN3CC(N4CCN(C)CC4)CS3(=O)=O)nn2)cc1 (stereo not given)	·	·	·	·	·	–
COCC(=O)N1C[C@H]2CON(C)[C@H]2C[C@H]1c1cccc(-c2cc(Cl)cc(Cl)c2)c1	·	·	·	·	·	–
CCC(CC)COC(=O)C1=C(C)NC(=O)NC1c1cc(OC)ccc1OC (stereo not given)	–	–	70	–	–	–

Compound activity as filed in PubChem BioAssay.
